# According to ChEMBL document CHEMBL3785009, “Oxadiazole-Based Cell Permeable Macrocyclic Transition State Inhibitors of Norovirus 3CL Protease” (J Med Chem, 2016):
# Tests used:
# [1] = Antiviral activity against Murine norovirus1 infected in […] cells assessed as inhibition of virus induced cytopathic effect after 48 hrs by CytoTox96 nonradioactive cytotoxicity assay; conditions: Murine norovirus 1, 48 h
# [2] = Cytotoxicity against human HG23 cells by CytoTox96 nonradioactive cytotoxicity assay; assay type: functional
# Outline: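 HG23 cells (Huh-7 cells harbouring NV replicon) exposed to compound in serial dilution up to 100 µM; cytotoxicity read with a nonradioactive cytotoxicity kit; CC50 taken as concentration giving 50% cytotoxicity; at least two independent experiments.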
# [3] = Inhibition of Norovirus 3C-like protease using Edans-DFHLQGP-Dabcyl fluorogenic substrate after 30 mins as substrate by FRET assay
# Outline: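 FRET assay with the fluorogenic substrate derived from NV polyprotein cleavage sites. Compounds tested up to 100 μM. IC50 from at least two independent experiments.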
# Norovirus = experiment: Antiviral activity against Norovirus infected in human HG23 cells assessed as reduction in RNA levels after 48 hrs by RT-PCR; assay type: functional, cell-based; conditions: for EC50 / EC90: HG23, 48 h
# Outline: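 HG23 cells are Huh-7 cells carrying the NV replicon. Cells were seeded 1 day before treatment with compound (1.0–100 μM) for 48 h. Total RNA was extracted and norovirus and β-actin RNA measured by qRT-PCR. EC50/EC90 derived from % RNA reduction versus mock after β-actin normalization. At least two independent experiments; mean and standard deviation reported.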
smiles,measurement,setting,value
CC(C)C[C@@H]1NC(=O)[C@@H](NC(=O)OC(C)(C)C)CCC2=NN=C(CCCNC(=O)CC[C@@H](C=O)NC1=O)O2,EC50,[1],11.1 µM
same,CC50,[2],> 100 µM
same,IC50,[3],21.3 µM
same,EC50,Norovirus,5.9 µM
same,EC90,Norovirus,30.5 µM
CC(C)(C)OC(=O)N[C@H]1CCC2=NN=C(CCCCNC(=O)CC[C@@H](C=O)NC(=O)[C@H](CC3CCCCC3)NC1=O)O2,EC50,[1],10.9 µM
same,CC50,[2],> 100 µM
same,IC50,[3],18.5 µM
same,Activity,Norovirus,Dose-dependent effect
same,EC50,Norovirus,6.5 µM
same,EC90,Norovirus,18.2 µM
CC(C)C[C@@H]1NC(=O)[C@@H](NC(=O)OC(C)(C)C)CCC2=NN=C(CNC(=O)CC[C@@H](C=O)NC1=O)O2,EC50,[1],> 100 µM
same,CC50,[2],> 100 µM
same,IC50,[3],34.3 µM
same,EC50,Norovirus,18.1 µM
same,EC90,Norovirus,72.7 µM
CC(C)(C)OC(=O)N[C@H]1CCC2=NN=C(CCNC(=O)CC[C@@H](C=O)NC(=O)[C@H](CC3CCCCC3)NC1=O)O2,EC50,[1],19.9 µM
same,CC50,[2],> 100 µM
same,IC50,[3],14.5 µM
same,EC50,Norovirus,5.1 µM
same,EC90,Norovirus,38.2 µM
CC(C)(C)OC(=O)N[C@H]1CCC2=NN=C(CCCNC(=O)CC[C@@H](C=O)NC(=O)[C@H](CC3CCCCC3)NC1=O)O2,EC50,[1],> 100 µM
same,CC50,[2],> 100 µM
same,IC50,[3],45.1 µM
same,EC50,Norovirus,9.4 µM
same,EC90,Norovirus,73.3 µM
CC(C)C[C@@H]1NC(=O)[C@@H](NC(=O)OC(C)(C)C)CC2=NN=C(CNC(=O)CC[C@@H](C=O)NC1=O)O2,EC50,[1],> 100 µM
same,CC50,[2],> 100 µM
same,IC50,[3],> 100 µM
same,EC50,Norovirus,19.4 µM
same,EC90,Norovirus,> 100 µM
CC(C)C[C@@H]1NC(=O)[C@@H](NC(=O)OC(C)(C)C)CCC2=NN=C(CCNC(=O)CC[C@@H](C=O)NC1=O)O2,EC50,[1],9.8 µM
same,CC50,[2],> 100 µM
same,IC50,[3],15.3 µM
same,EC50,Norovirus,2.5 µM
same,EC90,Norovirus,23.4 µM
CC(C)(C)OC(=O)N[C@H]1CCC2=NN=C(CCCCCNC(=O)CC[C@@H](C=O)NC(=O)[C@H](CC3CCCCC3)NC1=O)O2,EC50,[1],> 100 µM
same,CC50,[2],> 100 µM
same,IC50,[3],8.6 µM
same,EC50,Norovirus,51.2 µM
same,EC90,Norovirus,> 100 µM
